Series [1] has as its target T1, NACHT, LRR and PYD domains-containing protein 3 (Homo sapiens, UniProt Q96P20). The series is described as follows: Inhibition of NLRP3 inflammasome activation in LPS-primed human THP1 cells assessed as reduction in IL-1beta level preincubated for 1 hr followed by addition of ATP and nigericin further incubated for 1 hrs and measured post ATP addition 1 hr by ELISA method. The series is classed as cell-based, THP-1. Background: An ELISA detects its analyte on a solid surface through an enzyme-linked reagent.

Series [2] has as its target T1, NACHT, LRR and PYD domains-containing protein 3. The series is described as follows: Inhibition of NLRP3 inflammasome activation in LPS-primed human THP1 cells assessed as reduction in IL-1beta level at 1 uM preincubated for 1 hr followed by addition of ATP and nigericin further incubated for 1 hrs and measured post ATP addition 1 hr by ELISA method relative to control. The class given is cell-based. The conditions noted are these: THP-1.

The nature of series [3]: Oral bioavailability in C57/BL6 mouse at 3 mg/kg measured up to 24 hrs by LC-MS/MS analysis. To be noted: in vivo. The class given is ADME, organism-based. An outline of the steps: (§1)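 Mouse PK, composite design, n = 3 per time point, mean values. Dosed 3 mg/kg po in 1% Tween 80 + 99% (0.5%) methyl cellulose in water; 1 mg/kg iv in 5% NMP + 5% solutol + 90% normal saline for bioavailability reference.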

Series [4] in a line: Half life in C57/BL6 mouse at 3 mg/kg, po measured up to 24 hrs by LC-MS/MS analysis. The class given is ADME, organism-based. To be noted: in vivo. An outline of the steps:
as §1

Series [5] in a line: AUC in C57/BL6 mouse at 3 mg/kg, po measured up to 24 hrs by LC-MS/MS analysis. The series is classed as ADME, organism-based. Details: dose 3 mg/kg, time < 24 hr, route oral. To be noted: in vivo. An outline of the steps:
as §1

The test system of a further series is Mus musculus. The series is described as follows: Inhibition of LPS-induced serum IL-1beta production in C57/BL6 mouse at 10 mg/kg, po post-challenge with LPS for 2 hrs followed by ATP-challenge and measured after 30 mins by ELISA method relative to control. The series is classed as functional. In a few lines:
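Acute LPS+ATP challenge model in female C57BL/6 mice, n = 6/group; single oral dose 10 mg/kg in 1% Tween 80 and 99% methyl cellulose (0.5%); IL-1β compared with vehicle control; error bars SEM.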

T1 sequence (Q96P20 whole entry, the tested form may be a part): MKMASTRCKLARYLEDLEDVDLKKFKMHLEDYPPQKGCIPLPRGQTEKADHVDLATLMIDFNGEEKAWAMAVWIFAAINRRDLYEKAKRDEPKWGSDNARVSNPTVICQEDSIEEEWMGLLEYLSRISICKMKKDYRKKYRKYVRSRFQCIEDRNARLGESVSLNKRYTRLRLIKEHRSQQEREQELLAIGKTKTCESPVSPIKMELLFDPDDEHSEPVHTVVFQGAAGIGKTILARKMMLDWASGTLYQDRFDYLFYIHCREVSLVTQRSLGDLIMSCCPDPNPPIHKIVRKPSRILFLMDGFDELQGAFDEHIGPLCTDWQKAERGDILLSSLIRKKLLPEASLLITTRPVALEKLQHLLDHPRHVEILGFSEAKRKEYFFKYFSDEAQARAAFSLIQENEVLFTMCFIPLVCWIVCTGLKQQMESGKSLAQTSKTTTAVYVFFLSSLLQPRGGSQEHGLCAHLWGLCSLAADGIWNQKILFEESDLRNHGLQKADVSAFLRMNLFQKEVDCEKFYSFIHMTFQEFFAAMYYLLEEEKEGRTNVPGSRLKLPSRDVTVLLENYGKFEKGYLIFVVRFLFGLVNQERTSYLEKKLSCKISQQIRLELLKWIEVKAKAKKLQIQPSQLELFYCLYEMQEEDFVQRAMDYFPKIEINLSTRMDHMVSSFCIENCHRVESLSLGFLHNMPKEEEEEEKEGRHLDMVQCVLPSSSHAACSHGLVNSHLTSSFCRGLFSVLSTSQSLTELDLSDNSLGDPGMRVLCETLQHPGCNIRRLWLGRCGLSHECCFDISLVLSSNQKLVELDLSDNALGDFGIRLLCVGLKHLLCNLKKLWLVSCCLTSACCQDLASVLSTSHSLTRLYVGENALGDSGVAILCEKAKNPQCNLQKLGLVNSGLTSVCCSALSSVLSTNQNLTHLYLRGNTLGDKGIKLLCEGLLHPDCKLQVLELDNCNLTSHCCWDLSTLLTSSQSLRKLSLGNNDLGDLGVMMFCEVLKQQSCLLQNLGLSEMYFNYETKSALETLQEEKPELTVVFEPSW

On to `O=C(Nc1c2c(cc3c1CCC3)CCC2)NC(c1ccccc1)C(F)(F)F` (stereo unspecified), for which, in series [1], the IC50 (usually the concentration that inhibits the measured activity by half) was over 1000 nM. In series [2], the inhibition (usually the percentage by which the read-out fell short of the control) was under 50%. `Cc1ccc(S(=O)(=O)NC(=O)C(=O)c2c3c(cc4c2CCC4)CCC3)cc1`: in series [1], the IC50 is over 1000 nM. The same measure, in the same setting: the figure for `Cc1ccc(S(=O)(=NCC(F)(F)F)NC(=O)Nc2c3c(cc4c2CCC4)CCC3)cc1` (stereo unspecified) is over 1000 nM; for `CCOC(=O)N=S(=O)(NC(=O)Nc1c2c(cc3c1CCC3)CCC2)c1ccc(C)cc1` (stereo unspecified) it is over 1000 nM. Turning to `N#CN=S(=O)(NC(=O)Nc1c2c(cc3c1CCC3)CCC2)c1ccc(C#N)cc1` (stereo unspecified), the bioavailability (as a rule, the share of a dose that reaches the circulation, judged against a reference dose that is usually intravenous) in series [3] was 27%. Also, in series [4], the half-life (commonly the time needed for the level to fall by half in the phase considered) was 1.03 h. For the same compound, the AUC – broadly, the area under the concentration-time curve, a measure of exposure – at 24 h in series [5] was determined as 800 ng·h/mL. On to `O=C(Nc1c2c(cc3c1CCC3)CCC2)NC1(c2ccccc2)COC1`, for which the IC50 in series [1] is over 1000 nM.

Compound `N#CN=S(=O)(NC(=O)Nc1c2c(cc3c1CCC3)CCC2)c1cccc(C#N)c1` (stereo unspecified) yielded a bioavailability in series [3] of 40%. In addition, the half-life in series [4] is 1.13 h. The AUC at 24 h in series [5] turned out to be 1200 ng·h/mL. `CN=S(=O)(NC(=O)Nc1c2c(cc3c1CCC3)CCC2)c1ccc(C)cc1` (stereo unspecified): the IC50 in series [1] was over 1000 nM. Still for that read-out and setting: in the case of `Cc1ccc(S(=O)(=O)N/C(=N\C#N)Nc2c3c(cc4c2CCC4)CCC3)cc1` it was over 1000 nM; in that of `Cc1ccc(S(=O)(=O)NC(=O)C(=O)Nc2c3c(cc4c2CCC4)CCC3)cc1`, over 1000 nM; in that of `Cc1ccc(S(=O)(=Nc2ccn[nH]2)NC(=O)Nc2c3c(cc4c2CCC4)CCC3)cc1` (stereo unspecified), over 1000 nM. The same measure, in the same setting: the figure for `CC(=O)N=S(=O)(NC(=O)Nc1c2c(cc3c1CCC3)CCC2)c1ccc(C)cc1` (stereo unspecified) is over 1000 nM.

Regarding `N#CC(NC(=O)Nc1c2c(cc3c1CCC3)CCC2)c1ccccc1` (stereo unspecified), the IC50 in series [1] was over 1000 nM. Further, the inhibition in series [2] was under 50%. For `N#CN=S(=O)(NC(=O)Nc1c2c(cc3c1CCC3)CCC2)c1cccnc1` (stereo unspecified), the bioavailability in series [3] worked out at 24%. In addition, the half-life in series [4] is 1.66 h. In addition, in series [5], the AUC at 24 h is 1280 ng·h/mL. As to `Cc1ccc(S(=O)(=Nc2ccc(F)cc2)NC(=O)Nc2c3c(cc4c2CCC4)CCC3)cc1` (stereo unspecified), the IC50 in series [1] is over 1000 nM. The same measure, in the same setting: the figure for `Cc1ccc(S(=O)(=O)NC(=O)Cc2c3c(cc4c2CCC4)CCC3)cc1` is over 1000 nM; for `Cc1ccc(S(=O)(=O)Nc2c(Nc3c4c(cc5c3CCC5)CCC4)c(=O)c2=O)cc1` it is over 1000 nM; for `Cc1ccc(S(=O)(=O)NC(=O)C(O)c2c3c(cc4c2CCC4)CCC3)cc1` (stereo unspecified) it is over 1000 nM. For `N#CN=S(=O)(NC(=O)Nc1c2c(cc3c1CCC3)CCC2)c1ccccn1` (stereo unspecified), the bioavailability in series [3] is 97%. The half-life in series [4] was 5.2 h. Further, in series [5], the AUC at 24 h amounted to 8200 ng·h/mL. Further, at 10 mg/kg the inhibition in vivo in the series on Mus musculus was 57%.

Turning to `Cc1ccc(S(=O)(=NC#N)NC(=O)Nc2c3c(cc4c2CCC4)CCC3)cc1F` (stereo unspecified), the bioavailability in series [3] was determined as 59%. The compound also showed a half-life in series [4] of 2.38 h. Further, the AUC at 24 h in series [5] came to 3200 ng·h/mL. Moreover, the inhibition in vivo (as a rule, the percentage by which the read-out fell short of the control) at 10 mg/kg in the series on Mus musculus worked out at 50%. As for `CON=S(=O)(NC(=O)Nc1c2c(cc3c1CCC3)CCC2)c1ccc(C)cc1` (stereo unspecified), the IC50 in series [1] is over 1000 nM. Compound `Cc1ccc(S(=O)(=NC#N)NC(=O)Nc2c3c(cc4c2CCC4)CCC3)cc1` (stereo unspecified) displayed a bioavailability in series [3] of 56%. Further, in series [4], the half-life was 2.91 h. For the same compound, in series [5], the AUC at 24 h was found to be 4200 ng·h/mL. Besides, in the series with Mus musculus, the inhibition in vivo at 10 mg/kg was 44%.

In the case of `Cc1ccc(S(=O)(=NC(N)=O)NC(=O)Nc2c3c(cc4c2CCC4)CCC3)cc1` (stereo unspecified), the IC50 in series [1] is over 1000 nM. As to `Cc1ccc(S(=O)(=O)NS(=O)(=O)Nc2c3c(cc4c2CCC4)CCC3)cc1`, the IC50 in series [1] is over 1000 nM.

The record behind these values is ChEMBL document CHEMBL4602705, “Discovery of N-Cyano-sulfoximineurea Derivatives as Potent and Orally Bioavailable NLRP3 Inflammasome Inhibitors” (ACS Med Chem Lett, 2020).
